Experimental data reported in ChEMBL document CHEMBL1275427, “Antimicrobial susceptibilities of geographically diverse clinical human isolates of Leptospira” (2008).
≈ marks a conversion by molar mass, not a printed value.

What was measured:
Format in all cases: functional
[1] = Antimicrobial activity against Leptospira interrogans serovar Icterohaemorrhagiae isolate 9 by broth microdilution method
Summary of the method: (§1)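 Strains grown 7 days in EMJH medium at 30°C; inoculum counted by Petroff-Hausser chamber under dark-field microscopy and added at 2 × 10^6 organisms/ml. Twofold serial dilutions in EMJH, final 32.0 to 0.016 μg/ml (units/ml for penicillin), 96-well round-bottom plates, 30°C. alamarBlue added day 3; colour read day 5. MIC is lowest concentration without blue-to-pink change. Triplicate runs, median reported; L. interrogans Icterohaemorrhagiae quality control.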

[2] = tested on: Leptospira weilii; assay: Antimicrobial activity against Leptospira weilii isolate 6 by broth microdilution method; summary of the method: as §1
[3] = Antimicrobial activity against Leptospira interrogans serovar Grippotyphosa isolate 2 by broth microdilution method
Summary of the method: (§2)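 Serial twofold dilutions in EMJH medium, final 32.0 to 0.016 μg/ml (units/ml for penicillin). Inoculum from 7-day EMJH cultures grown at 30°C, counted by Petroff-Hausser chamber under dark-field microscopy, added at 2 × 10^6 organisms/ml. Plates incubated at 30°C; alamarBlue added on day 3 and colour read on day 5. MIC is the lowest concentration without blue-to-pink change; median of triplicate runs.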

[4] = tested on: Leptospira weilii; assay: Antimicrobial activity against Leptospira weilii isolate 8 by broth microdilution method; summary of the method: as §1
[5] = Antimicrobial activity against Leptospira interrogans serovar Canicola isolate 11 by broth microdilution method; summary of the method: as §1
[6] = Antimicrobial activity against Leptospira interrogans serovar Pomona isolate 4 by broth microdilution method; summary of the method: as §1
[7] = Antimicrobial activity against Leptospira interrogans serovar Bataviae isolate 1 by broth microdilution method; summary of the method: as §1
[8] = Antimicrobial activity against Leptospira interrogans isolate 7 by broth microdilution method; summary of the method: as §2
[9] = Antimicrobial activity against Leptospira interrogans serovar Icterohaemorrhagiae isolate 10 by broth microdilution method; summary of the method: as §1
[10] = Antimicrobial activity against Leptospira interrogans serovar Icterohaemorrhagiae isolate 3 by broth microdilution method; summary of the method: as §1
[11] = Antimicrobial activity against Leptospira interrogans serovar Pomona isolate 12 by broth microdilution method; summary of the method: as §1
[12] = tested on: Leptospira kirschneri serovar Grippotyphosa; assay: Antimicrobial activity against Leptospira kirschneri serovar Grippotyphosa isolate 13 by broth microdilution method; summary of the method: as §2
[13] = Antimicrobial activity against Leptospira interrogans serovar Pyrogenes isolate 5 by broth microdilution method; summary of the method: as §1
[14] = Leptospira interrogans, isolate 9, read-out: MIC
[15] = Leptospira weilii, isolate 6, read-out: MIC
[16] = Leptospira weilii, isolate 8, read-out: MIC
[17] = Leptospira interrogans, isolate 11, read-out: MIC
[18] = Leptospira interrogans, isolate 4, read-out: MIC
[19] = Leptospira interrogans, isolate 1, read-out: MIC
[20] = Leptospira interrogans, isolate 7, read-out: MIC
[21] = Leptospira interrogans, isolate 10, read-out: MIC
[22] = Leptospira interrogans, isolate 3, read-out: MIC
[23] = Leptospira interrogans, isolate 12, read-out: MIC
[24] = Leptospira kirschneri, isolate 13, read-out: MIC
[25] = Leptospira interrogans, isolate 5, read-out: MIC

Compound	MIC [1, 14]	MIC [2, 15]	MIC [3]	MIC [4, 16]	MIC [5, 17]	MIC [6, 18]	MIC [7, 19]	MIC [8, 20]	MIC [9, 21]	MIC [10, 22]	MIC [11, 23]	MIC [12, 24]	MIC [13, 25]	further results
CC[C@H]1OC(=O)[C@H](C)[C@@H](O[C@H]2C[C@@](C)(OC)[C@@H](O)[C@H](C)O2)[C@H](C)[C@@H](O[C@@H]2O[C@H](C)C[C@H](N(C)C)[C@H]2O)[C@](C)(OC)C[C@@H](C)C(=O)[C@H](C)[C@@H](O)[C@]1(C)O [CLARITHROMYCIN]	< 0.016 µg/mL	< 0.016 µg/mL	< 0.016 µg/mL	< 0.016 µg/mL	< 0.016 µg/mL	< 0.016 µg/mL	< 0.016 µg/mL	< 0.016 µg/mL	< 0.016 µg/mL	< 0.016 µg/mL	< 0.016 µg/mL	< 0.016 µg/mL	< 0.016 µg/mL	–
C[C@H]1c2cccc(O)c2C(=O)C2=C(O)[C@]3(O)C(=O)C(C(N)=O)=C(O)[C@@H](N(C)C)[C@@H]3[C@@H](O)[C@@H]21.O [DOXYCYCLINE]	0.25 µg/mL	0.5 µg/mL	1 µg/mL	0.5 µg/mL	0.06 µg/mL	2 µg/mL	1 µg/mL	0.25 µg/mL	0.5 µg/mL	2 µg/mL	0.06 µg/mL	< 0.016 µg/mL	1 µg/mL	–
C[C@H]1COc2c(N3CCN(C)CC3)c(F)cc3c(=O)c(C(=O)O)cn1c23.C[C@H]1COc2c(N3CCN(C)CC3)c(F)cc3c(=O)c(C(=O)O)cn1c23.O [LEVOFLOXACIN]	0.125 µg/mL	0.06 µg/mL	0.06 µg/mL	0.125 µg/mL	0.03 µg/mL	0.125 µg/mL	0.06 µg/mL	0.06 µg/mL	0.125 µg/mL	0.06 µg/mL	< 0.016 µg/mL	< 0.016 µg/mL	0.06 µg/mL	–
COc1c(N2C[C@@H]3CCCN[C@@H]3C2)c(F)cc2c(=O)c(C(=O)O)cn(C3CC3)c12 [MOXIFLOXACIN]	0.125 µg/mL (≈ 0.311 µM)	0.06 µg/mL (≈ 0.149 µM)	0.06 µg/mL (≈ 0.149 µM)	0.125 µg/mL (≈ 0.311 µM)	0.03 µg/mL (≈ 0.0747 µM)	0.125 µg/mL (≈ 0.311 µM)	0.06 µg/mL (≈ 0.149 µM)	0.06 µg/mL (≈ 0.149 µM)	0.125 µg/mL (≈ 0.311 µM)	0.06 µg/mL (≈ 0.149 µM)	< 0.016 µg/mL	0.03 µg/mL (≈ 0.0747 µM)	0.06 µg/mL (≈ 0.149 µM)	–
CC1(C)S[C@@H]2[C@H](NC(=O)Cc3ccccc3)C(=O)N2[C@H]1C(=O)O [PENICILLIN G]	–	–	–	–	–	–	–	–	–	–	–	–	–	MIC [1]: <0.016 U/ml; MIC [2]: 0.03 U/ml; MIC [4]: 0.06 U/ml; MIC [5]: 0.25 U/ml; MIC [6]: 0.06 U/ml; MIC [7]: <0.016 U/ml; MIC [8]: 0.06 U/ml; MIC [9]: <0.016 U/ml; MIC [10]: <0.016 U/ml; MIC [11]: 0.06 U/ml; MIC [12]: 0.125 U/ml; MIC [13]: <0.016 U/ml
CN(C)[C@@H]1C(O)=C(C(N)=O)C(=O)[C@@]2(O)C(O)=C3C(=O)c4c(O)cccc4[C@@](C)(O)[C@H]3C[C@@H]12 [TETRACYCLINE]	1 µg/mL (≈ 2.25 µM)	1 µg/mL (≈ 2.25 µM)	1 µg/mL (≈ 2.25 µM)	0.5 µg/mL (≈ 1.13 µM)	0.125 µg/mL (≈ 0.281 µM)	2 µg/mL (≈ 4.5 µM)	1 µg/mL (≈ 2.25 µM)	1 µg/mL (≈ 2.25 µM)	0.5 µg/mL (≈ 1.13 µM)	4 µg/mL (≈ 9 µM)	0.125 µg/mL (≈ 0.281 µM)	< 0.016 µg/mL	4 µg/mL (≈ 9 µM)	–
